The record followed here is ChEMBL document CHEMBL4613246, “Antimycobacterial Rufomycin Analogues from Streptomyces atratus Strain MJM3502” (J Nat Prod, 2020).

Starred links: 1 amine or outer side, 2 acyl side, 3 side chain; linkers in the order of their positions; H or OH if unused. Non-standard residues stand in square brackets, D forms with d. Residues, ends and D or L forms follow the SMILES beside them. Trp(1-CMe2(2S-oxiranyl)) = CC(C)([C@H]1CO1)n1cc(C[C@H](N)C(=O)O)c2ccccc21; Trp(1-(1,1-Me2-allyl)) = C=CC(C)(C)n1cc(C[C@H](N)C(=O)O)c2ccccc21; X3 = CC(C)([C@H](O)CCl)n1cc(C[C@H](N[*:1])C(=O)[*:2])c2ccccc21; Tyr(3-NO2) = N[C@@H](Cc1ccc(O)c([N+](=O)[O-])c1)C(=O)O; X1 = COC(OC)C(C)C[C@@H](C(=O)[*:2])N(C)[*:1]; X2 = C[C@H](CO)C[C@@H](C(=O)[*:2])N(C)[*:1]; Gly(E-crotyl) = C/C=C/C[C@H](N)C(=O)O; NMeL = CN[C@@H](CC(C)C)C(=O)O

For experiment [1], the system named is Mycobacterium tuberculosis. The experiment can be described thus: Bactericidal activity against Mycobacterium tuberculosis H37Rv harboring LuxAB gene assessed as reduction in microbial growth by measuring reduction in relative luminescence units after 14 days by luminometric method. Type of experiment: functional. To be noted: 336 h. The method, boiled down: (§1)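 Viability was read from an H37Rv luminescent reporter strain carrying plasmid pMV306hsp+LuxAB+G13+CDE. It was incubated with compound for two weeks, with luminescence read on days 7 and 14.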

Experiment [2] has as its system Mycobacterium tuberculosis. Description: Bactericidal activity against Mycobacterium tuberculosis H37Rv harboring LuxAB gene assessed as reduction in microbial growth by measuring reduction in relative luminescence units after 7 days by luminometric method. Type of experiment: functional. The following applies: 168 h. An outline of the steps: as §1

With `C=CC(C)(C)n1cc(C[C@@H]2NC(=O)[C@H](C/C=C/C)NC(=O)[C@H](CC(C)C)NC(=O)[C@H](CC(C)C)N(C)C(=O)[C@H](C)NC(=O)[C@H](Cc3ccc(O)cc3)NC(=O)[C@H](CC(C)C)N(C)C2=O)c2ccccc21` (HELM PEPTIDE1{A.[meL].L.[C/C=C/C[C@H](N[*:1])C(=O)[*:2]].[C=CC(C)(C)n1cc(C[C@H](N[*:1])C(=O)[*:2])c2ccccc21].[meL].Y}$PEPTIDE1,PEPTIDE1,1:R1-7:R2$$$V2.0), the MBC is 5.2 µM in experiment [1] and greater than 10 µM in experiment [2].

In the case of `C/C=C/C[C@@H]1NC(=O)[C@H](CC(C)C)NC(=O)[C@H](CC(C)C)N(C)C(=O)[C@H](C)NC(=O)[C@H](Cc2ccc(O)c([N+](=O)[O-])c2)NC(=O)[C@H](CC(C)C)NC(=O)[C@H](Cc2cn(C(C)(C)[C@H]3CO3)c3ccccc23)NC1=O` (cyclo(A[NMeL]L[Gly(E-crotyl)][Trp(1-CMe2(2S-oxiranyl))]L[Tyr(3-NO2)])), the MBC in experiment [1] was 2.2 µM; in experiment [2], greater than 10 µM.

Take `C/C=C/C[C@@H]1NC(=O)[C@H](CC(C)C)N2C(=O)[C@H](C[C@@H](C)[C@H]2O)N(C)C(=O)[C@H](C)NC(=O)[C@H](Cc2ccc(O)c([N+](=O)[O-])c2)NC(=O)[C@H](CC(C)C)N(C)C(=O)[C@H](Cc2cn(C(C)(C)[C@H](O)CO)c3ccccc23)NC1=O`: the MBC in experiment [1] was 0.58 µM; in experiment [2], greater than 10 µM.

For `C=CC(C)(C)n1cc(C[C@@H]2NC(=O)[C@H](C/C=C/C)NC(=O)[C@H](CC(C)C)NC(=O)[C@H](C[C@H](C)CO)N(C)C(=O)[C@H](C)NC(=O)[C@H](Cc3ccc(O)c([N+](=O)[O-])c3)NC(=O)[C@H](CC(C)C)N(C)C2=O)c2ccccc21` (cyclo(A[X2]L[Gly(E-crotyl)][Trp(1-(1,1-Me2-allyl))][NMeL][Tyr(3-NO2)])), the results for the MBC in experiment [1] and in experiment [2] were 9.6 µM and greater than 10 µM, respectively.

With `C/C=C/C[C@@H]1NC(=O)[C@H](CC(C)C)N2C(=O)[C@H](C[C@](C)(O)[C@H]2O)N(C)C(=O)[C@H](C)NC(=O)[C@H](Cc2ccc(O)c([N+](=O)[O-])c2)NC(=O)[C@H](CC(C)C)N(C)C(=O)[C@H](Cc2cn(C(C)(C)[C@H]3CO3)c3ccccc23)NC1=O`, the MBC in experiment [1] is 4.6 µM; in experiment [2] it was greater than 10 µM.

`C/C=C/C[C@@H]1NC(=O)[C@H](CC(C)C)N2C(=O)[C@H](CC(C)[C@H]2O)N(C)C(=O)[C@H](C)NC(=O)[C@H](Cc2ccc(O)c([N+](=O)[O-])c2)NC(=O)[C@H](CC(C)C)N(C)C(=O)[C@H](Cc2cn(C(C)(C)[C@H]3CO3)c3ccccc23)NC1=O` (some centres undefined): the minimal bactericidal concentration (MBC) in experiment [1] was 0.88 µM; in experiment [2], greater than 10 µM.

On to `C=CC(C)(C)n1cc(C[C@@H]2NC(=O)[C@H](C/C=C/C)NC(=O)[C@H](CC(C)C)NC(=O)[C@H](CC(C)C)N(C)C(=O)[C@H](C)NC(=O)[C@H](Cc3ccc(O)c([N+](=O)[O-])c3)NC(=O)[C@H](CC(C)C)N(C)C2=O)c2ccccc21` (cyclo(A[NMeL]L[Gly(E-crotyl)][Trp(1-(1,1-Me2-allyl))][NMeL][Tyr(3-NO2)])), for which the MBC in experiment [1] was 4.5 µM; in experiment [2], greater than 10 µM.

Take `C/C=C/C[C@@H]1NC(=O)[C@H](CC(C)C)NC(=O)[C@H](CC(C)C)N(C)C(=O)[C@H](C)NC(=O)[C@H](Cc2ccc(O)c([N+](=O)[O-])c2)NC(=O)[C@H](CC(C)C)N(C)C(=O)[C@H](Cc2cn(C(C)(C)[C@H](O)CCl)c3ccccc23)NC1=O` (cyclo(A[NMeL]L[Gly(E-crotyl)][X3][NMeL][Tyr(3-NO2)])): the MBC in experiment [1] is 3.1 µM; in experiment [2], greater than 10 µM.

Consider `CO[C@H]1/C=C/O[C@@]2(C)Oc3c(C)c(O)c4c(O)c(c(/C=N/N5CCN(C)CC5)c(O)c4c3C2=O)NC(=O)/C(C)=C\C=C\[C@H](C)[C@H](O)[C@@H](C)[C@@H](O)[C@@H](C)[C@H](OC(C)=O)[C@@H]1C` [RIFAMPIN], for which the values for the MBC in experiment [1] and in experiment [2] were 0.12 µM and 0.24 µM, respectively.

`C/C=C/C[C@@H]1NC(=O)[C@H](CC(C)C)NC(=O)[C@H](CC(C)C)N(C)C(=O)[C@H](C)NC(=O)[C@H](Cc2ccc(O)c([N+](=O)[O-])c2)NC(=O)[C@H](CC(C)C)N(C)C(=O)[C@H](Cc2cn(C(C)(C)[C@H]3CO3)c3ccccc23)NC1=O` (cyclo(A[NMeL]L[Gly(E-crotyl)][Trp(1-CMe2(2S-oxiranyl))][NMeL][Tyr(3-NO2)])): the minimum bactericidal concentration (MBC) in experiment [1] is 1 µM; in experiment [2] it was greater than 10 µM.

Consider `C/C=C/C[C@@H]1NC(=O)[C@H](CC(C)C)NC(=O)[C@H](CC(C)C(OC)OC)N(C)C(=O)[C@H](C)NC(=O)[C@H](Cc2ccc(O)c([N+](=O)[O-])c2)NC(=O)[C@H](CC(C)C)N(C)C(=O)[C@H](Cc2cn(C(C)(C)[C@H]3CO3)c3ccccc23)NC1=O` (stereo partly drawn) (cyclo(A[X1]L[Gly(E-crotyl)][Trp(1-CMe2(2S-oxiranyl))][NMeL][Tyr(3-NO2)])), for which the values for the MBC in experiment [1] and in experiment [2] were 1.1 µM and greater than 10 µM, respectively.

Consider `NNC(=O)c1ccncc1` [ISONIAZID], for which the MBC is 4 µM in experiment [1] and 0.99 µM in experiment [2].
